The list is not random: actives were taken first. Their share in the collection is about 3.8%.
Kir21 inh: inhibitors of mouse Kir2.1 inward-rectifier potassium channel. Inward rectifier potassium channel 2 (Mus musculus), P35561. HEK293-Kir2.1, FluxOR thallium flux fluorescence; hits give low values. 0.85% of 310,000 active. B-score at 10 µM;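 active = fluorescence ratio B-score at or below minus 3 SD of library scores, with starting-brightness B-score within 2 SD, cut at about -4.2 in these data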;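 note: channel flux triggered by added potassium and thallium sulfate stimulus; B-score of peak minus minimum fluorescence over baseline after thallium stimulus; more negative B-score means stronger Kir2.1 block with less thallium influx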
KCNQ1 pot: potentiators or activators of KCNQ1 channel, primary screen, cell-based, thallium flux, high-throughput. CHO-K1 KCNQ1, thallium flux FluxOR fluorescence; hits give high values. 0.35% of 310,000 active. B-score at 10 µM. Potassium voltage-gated channel subfamily KQT member 1 (Homo sapiens), P51787;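 active = fluorescence ratio B-score, a plate-corrected score, at least three library SD, with initial intensity B-score within 5 SD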
Target sequence (P51787 whole entry, looked up): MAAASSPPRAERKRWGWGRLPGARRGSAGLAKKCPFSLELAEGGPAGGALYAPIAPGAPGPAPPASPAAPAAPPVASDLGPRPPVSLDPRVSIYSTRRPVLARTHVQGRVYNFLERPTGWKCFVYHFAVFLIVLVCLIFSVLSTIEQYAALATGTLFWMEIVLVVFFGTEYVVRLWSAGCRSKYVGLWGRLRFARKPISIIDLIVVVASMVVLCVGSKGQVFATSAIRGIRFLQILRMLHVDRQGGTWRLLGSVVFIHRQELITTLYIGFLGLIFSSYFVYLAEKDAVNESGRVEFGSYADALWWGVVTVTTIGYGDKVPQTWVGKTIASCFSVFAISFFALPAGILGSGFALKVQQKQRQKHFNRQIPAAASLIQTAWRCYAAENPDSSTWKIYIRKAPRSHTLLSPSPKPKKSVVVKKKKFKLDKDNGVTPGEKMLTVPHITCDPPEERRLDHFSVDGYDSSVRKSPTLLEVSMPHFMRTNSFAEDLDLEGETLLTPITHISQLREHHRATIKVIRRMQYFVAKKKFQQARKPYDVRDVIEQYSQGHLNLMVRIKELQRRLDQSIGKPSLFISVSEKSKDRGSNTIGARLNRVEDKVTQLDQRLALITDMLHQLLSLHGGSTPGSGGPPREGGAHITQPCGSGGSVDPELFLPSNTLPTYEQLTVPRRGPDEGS
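Assay system: CHO-K1 cells stably expressing KCNQ1; Medium: assay buffer with matched DMSO; Also added: K+/Tl+ depolarizing stimulus; Dosing: single dose; Timing: dye 90 min, compound 20 min, room temperature; Measured by: kinetic FluxOR thallium fluorescence, 10-s 1-Hz baseline, 110-s post-stimulus read; Read-out: peak-minus-minimum fluorescence over initial fluorescence, negative-control normalized, B-scored.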
hERG rescue: hERG rescue from dofetilide block, primary screen, cell-based, CHO-hERG, FluxOR thallium flux, dofetilide IC70 | Voltage-gated inwardly rectifying potassium channel KCNH2 (Homo sapiens), Q12809 | dofetilide IC70 present | activation (rescue from dofetilide block), less the hit threshold, % at 10 µM | 0.51% of 310,000 active | AID 1511, 2009;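 active = activation above the mean of controls blocked by dofetilide plus 5 SD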;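 note: thallium influx through hERG after potassium depolarization seen as dye fluorescence rise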
KCNQ1 block: inhibitors of human KCNQ1 channel, primary screen, cell-based, thallium flux, high-throughput; CHO-K1 KCNQ1, FluxOR thallium flux fluorescence; hits give high values; 1.3% of 310,000 active; Potassium voltage-gated channel subfamily KQT member 1 (Homo sapiens), P51787; B-score at 10 µM;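 active = compounds whose thallium flux B-score, printed positive for inhibition, exceeds three library SD while starting fluorescence stays within three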;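 note: channel opened by potassium depolarization with thallium stimulus after 20 min compound exposure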
KCNK3 inh: human KCNK3 channel inhibitors, primary screen, CHO cells, FluxOR thallium flux, B-score | Potassium channel subfamily K member 3 (Homo sapiens), O14649 | FluxOR fluorescence; hits give low values | B-score at 10 µM | 0.84% of 340,000 active | AID 602410, 2012;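 active = B-score under library mean minus 4 SD, starting fluorescence ratio at most library mean plus 5 SD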;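 note: more negative B-score means stronger inhibition of thallium flux through KCNK3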
KCNK9 inh: KCNK9 potassium channel inhibitors, primary screen, HEK293 cells, thallium flux. FluxOR thallium flux fluorescence; hits give low values. B-score at 10 µM. 1.2% of 310,000 active. AID 488922, 2010;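 active = ratio B-score over 3 SD below the library mean, with starting fluorescence within 5 SD of its mean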;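 note: negative B-score means less thallium flux so channel inhibition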
KCNK3 confirm: retest of human KCNK3 channel inhibitors, confirmation, CHO cells, FluxOR thallium flux, triplicate; shares compounds with KCNK3 inh; FluxOR fluorescence; 0% buffer, 100% carvedilol maximal block; ratio percent of control, % at 10 µM; 99% of 2,400 active; AID 651638, 2012;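 active = ratio percent of control, averaged over triplicates, above buffer control mean plus 5 SD, cut at about 64% in these data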;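 note: ratio is the fluorescence rise from min to max over baseline after thallium stimulus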
KCNK3 uninduced: thallium flux inhibition in non-induced cells, primary screen, counter-screen for KCNK3 inhibitor project, cell-based, non-induced KCNK3 line, FluxOR thallium, triplicate. non-induced KCNK3 parental cells; hits give low values. shares compounds with KCNK3 inh. 40% of 2,400 active. thallium flux ratio (lower = more inhibition) at 10 µM;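 active = thallium flux ratio, averaged over three wells, more than 5 SD below the buffer control mean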;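 note: host cells are CHO cells without KCNK3 induction; ratio is peak minus trough fluorescence over baseline then normalized to buffer controls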
Active calls of the source: *; i = inactive; · = no result shown.

SMILES	Kir21 inh	KCNQ1 pot	hERG rescue	KCNQ1 block	KCNK3 inh	KCNK9 inh	KCNK3 confirm	KCNK3 uninduced
Cc1nc(NC(=O)CN(C)S(=O)(=O)c2ccc(Br)cc2)sc1C	-3.7	i	-10	i	i	i	·	·
CCc1ccc(NC(=O)CN(c2ccccc2)S(=O)(=O)N(C)C)cc1	1.6	i	-4	i	-10*	i	103*	i
COc1cccc2cc(C(C)N(CCCN3CCOCC3)C(=S)Nc3ccc(C)c(C)c3)oc12 (configuration not stated)	-0.13	i	-14	i	-9.3*	i	89*	i
Cc1nc2c(-c3ccccc3)c(C)nn2c(SCC(N)=O)c1Cc1ccccc1	1.1	i	-5	i	i	i	·	·
c1ccc(-c2ccccc2OCCOCCN2CCCCC2)cc1	-2	i	-4	i	i	i	·	·
N#C/C(=C\c1ccc(O)cc1)c1nc2ccccc2o1	-0.26	i	-18	i	-11*	i	130*	0.12*
CCCSc1nnc2c(n1)OC(c1cccn1C)N(C(C)=O)c1ccccc1-2 (configuration not stated)	-1.5	i	-7	i	-13*	i	122*	i
Cc1ccc(S(=O)(=O)N(C)c2ccc3ccccc3c2)cc1	-0.46	i	-38	i	-9.4*	i	122*	0.13*
CSC(=Nc1ccccc1)Nc1ccccc1	-1.5	i	-3	i	i	i	·	·
CC(C)(C)c1ccc(OCC(=O)N/N=C/C2CC=CCC2)cc1 (configuration not stated)	1.2	i	-5	i	-10*	-7.2*	96*	i
COC(=O)c1cc(C(=O)N2CCN(c3cccc(Cl)c3)CC2)cc([N+](=O)[O-])c1	1.8	i	-14	i	i	i	·	·
Cc1ccc(C)c(N2CCN(C(c3ccc(N(C)C)cc3)c3nnnn3C(C)(C)C)CC2)c1 (configuration not stated)	-0.78	i	-11	i	i	-8.1*	122*	0.15*
COc1cccc(Oc2ccc(C(F)(F)F)cc2NC(=O)CCc2nc3ccccc3c(=O)[nH]2)c1	0.92	i	-15	i	i	-7*	97*	i
CC1CCN(c2ccccc2NC(=O)c2ccc(Br)o2)CC1	-1.4	i	-10	i	-9*	-8*	126*	0.15*
CCN1N=C(c2ccccc2)Cn2c1nc1ccccc12	0.2	i	-14	i	-9.4*	i	88*	i
O=C(CSc1ccc(-c2ccccc2)nn1)c1ccccc1	-0.14	i	-6	i	i	i	·	·
CC(NC(=O)C1CCCC1)C1CC2CCC1C2 (configuration not stated)	2.3	i	-5	i	i	i	·	·
COc1cccc(NC(=O)CSc2nnc(Cc3cccs3)n2-c2ccc(C)cc2)c1	0.01	i	-6	i	i	i	·	·
COc1cccc(NC(=O)CN(C)C(=O)c2cc(-c3cccc(Br)c3)nc3ccccc23)c1	-1.8	i	-17	i	-14*	i	128*	i
O=c1cc(C(Cl)(Cl)Cl)oc2c1ccc1ccccc12	0.54	i	-22	i	i	i	·	·
CCCC(=O)Nc1ccc2c(c1)nc(CCNC(=O)c1ccccc1)n2C	-0.06	i	-8	i	i	i	·	·
O=C(CC(c1ccccc1)c1ccccc1)Nc1ccc(Cl)cn1	0.22	i	-4	i	-8.9*	i	109*	i
O=C(NCCN1CCOCC1)c1ccc2c(c1)N(Cc1cccc(F)c1)C(=O)c1ccccc1S2	0.56	i	-16	i	i	i	·	·
CCN1CCN(Cc2ccc(NC(=O)Nc3ccc(OC)cc3)cc2)CC1	0.38	i	-4	i	i	i	·	·
CN(CCO)c1nc(N)c(C#N)c(CC#N)c1C#N	-1.1	i	-8	i	i	i	·	·
SMILES	Kir21 inh	KCNQ1 pot	hERG rescue	KCNQ1 block	KCNK3 inh	KCNK9 inh	KCNK3 confirm	KCNK3 uninduced
N#Cc1ccc(-c2ccc(OCC(=O)NCCCN3CCCC3=O)cc2)cc1	-0.9	i	-20	i	i	i	·	·
CC(C)Cc1nc(N2CCCCC2)c(C#N)c2c1CCC2	0	i	-10	i	-9.6*	i	98*	i
Cc1ccccc1C1NC(=O)Cc2ccccc21 (configuration not stated)	1.3	i	-4	i	i	i	·	·
O=c1oc2cc(O)ccc2cc1S(=O)(=O)c1ccccc1	-0.41	i	-9	i	i	i	·	·
Cc1ccc(S(=O)(=O)c2ccc(C)cc2)cc1	1.4	i	-3	i	i	i	·	·
Cc1ccc2nc(C(=O)N3CCc4c([nH]c5ccccc45)C3c3ccccn3)cn2c1 (configuration not stated)	0.04	i	-4	i	i	i	·	·
Cc1c(C(c2ccc(Br)cc2)c2c(C)n(C)n(-c3ccccc3)c2=O)c(=O)n(-c2ccccc2)n1C	0.07	i	1	i	i	i	·	·
O=[N+]([O-])c1cc2oc3c(c2c(C=NCc2ccccc2)c1O)CCCC3	-0.29	i	-2	i	i	i	·	·
CC1=CC2=NC(=O)/C(=C\c3cccn3CCOc3ccccc3C)C(=N)N2O1	1.8	i	-6	i	-8.9*	i	115*	0.16*
CCCCCCCCCCCNC(=O)c1ccoc1C	0.01	i	-12	i	-8.9*	i	96*	i
C=CCn1c(C)nnc1SCC(=O)NC1CCCCC1	1.4	i	-4	i	i	i	·	·

Screens from PubChem.
